Measured values as given in ChEMBL document CHEMBL3616459, “Antimicrobial peptides with potential for biofilm eradication: synthesis and structure activity relationship studies of battacin peptides” (J Med Chem, 2015).
Converted amounts (≈) assume the structure as drawn. Positions of bridges follow the written chain, without caps; N, C: chain ends. Non-standard residues stand in square brackets, D forms with d. Residues, ends and D or L forms follow the SMILES beside them. *: point of attachment. Myristoyl = CCCCCCCCCCCCCC(=O)*; X1 = CC(C)=CCC/C(C)=C/C(=O)*; dDab = NCC[C@@H](N)C(=O)O; X2 = CCC(C)CCC(O)CC(=O)*; Dab = NCC[C@H](N)C(=O)O

Legend:
[1] = Antimicrobial activity against Pseudomonas syringae pv. actinidiae 16027 after 24 hrs by spectrophotometry; type: functional; details: Pseudomonas syringae, 16027, 24 h
Procedure, shortened: (§1)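 Broth microdilution in Luria broth. Overnight culture from a single colony, grown at 28 °C (Ea1501, Psa) or 37 °C (E. coli, S. aureus), adjusted to OD600 0.6. Peptide dissolved in LB with 0.5% acetic acid as a dilution series; 50 μL peptide plus 50 μL culture per well, triplicates.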

[2] = test system: Erwinia amylovora; assay: Antimicrobial activity against Erwinia amylovora 1501 after 24 hrs by spectrophotometry; type: functional; details: Erwinia amylovora, 1501, 24 h; procedure, shortened: as §1
[3] = test system: Escherichia coli; assay: Antimicrobial activity against Escherichia coli after 24 hrs by spectrophotometry; type: functional; procedure, shortened: as §1
[4] = test system: Pseudomonas aeruginosa; assay: Antimicrobial activity against Pseudomonas aeruginosa after 24 hrs by spectrophotometry; type: functional
[5] = test system: Erwinia amylovora; assay: Antimicrobial activity against streptomycin-resistant Erwinia amylovora after 24 hrs by spectrophotometry; type: functional
Procedure, shortened: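 Broth microdilution in Luria broth; overnight culture grown at 28 °C, adjusted to OD600 0.6, mixed 1:1 with a dilution series of peptide prepared in LB containing 0.5% acetic acid. Three replicates per concentration.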

[6] = test system: Staphylococcus aureus; assay: Antimicrobial activity against Staphylococcus aureus after 24 hrs by spectrophotometry; type: functional; procedure, shortened: as §1
[7] = Hemolytic activity in mouse erythrocytes at 100 uM after 1 hr by spectrophotometry; type: ADME, cell-based, Erythrocyte; details: read-out: Activity
Procedure, shortened: (§2)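 100 μL peptide (1 μM–1 mM in Tris buffer) plus 100 μL cells, incubated 1 h at 37 °C, triplicates. After centrifugation, supernatant A540 read. Percent hemolysis calculated relative to buffer (0%) and 0.1% Triton X-100 (100%) controls.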

[8] = Hemolytic activity in mouse erythrocytes at 100 uM to 1 mM after 1 hr by spectrophotometry; type: ADME, cell-based, Erythrocyte; details: read-out: Activity; procedure, shortened: as §2

Molecule	MIC [1] [µM]	MIC [2] [µM]	MIC [3] [µM]	MIC [4] [µM]	MIC [5] [µM]	MIC [6] [µM]	hemolysis at 1 h, 100 µM [7] [%]	hemolysis at 1 h, 100 µM [8] [%]
CC(C)C[C@@H]1NC(=O)[C@H](CCN)NC(=O)[C@H](CCN)NC(=O)[C@@H](Cc2ccccc2)NC(=O)[C@H](CC(C)C)NC(=O)[C@H](CCN)NC(=O)[C@@H](NC(=O)[C@@H](CCN)NC(=O)OCC2c3ccccc3-c3ccccc32)CCNC1=O	19 (≈ 20.8 µg/mL)	19 (≈ 20.8 µg/mL)	19 (≈ 20.8 µg/mL)	2 (≈ 2.19 µg/mL)	32 (≈ 35.1 µg/mL)	2 (≈ 2.19 µg/mL)	41	
CCC(C)CCC(=O)N[C@H](CCN)C(=O)N[C@H]1CCNC(=O)[C@H](CC(C)C)NC(=O)[C@H](CCN)NC(=O)[C@H](CCN)NC(=O)[C@@H](Cc2ccccc2)NC(=O)[C@H](CC(C)C)NC(=O)[C@H](CCN)NC1=O (some centres undefined)	5 (≈ 4.93 µg/mL)	15 (≈ 14.8 µg/mL)	15 (≈ 14.8 µg/mL)	2.5 (≈ 2.47 µg/mL)	25 (≈ 24.7 µg/mL)	101 (≈ 99.6 µg/mL)		2.02
CC(C)=CCC/C(C)=C/C(=O)N[C@H](CCN)C(=O)N[C@H]1CCNC(=O)[C@H](CC(C)C)NC(=O)[C@H](CCN)NC(=O)[C@H](CCN)NC(=O)[C@@H](Cc2ccccc2)NC(=O)[C@H](CC(C)C)NC(=O)[C@H](CCN)NC1=O	49 (≈ 50.2 µg/mL)	98 (≈ 100 µg/mL)	98 (≈ 100 µg/mL)	10 (≈ 10.2 µg/mL)	488 (≈ 500 µg/mL)	98 (≈ 100 µg/mL)		
CCCCCCCCCCCCCC(=O)N[C@H](CCN)C(=O)N[C@H]1CCNC(=O)[C@H](CC(C)C)NC(=O)[C@H](CCN)NC(=O)[C@H](CCN)NC(=O)[C@@H](Cc2ccccc2)NC(=O)[C@H](CC(C)C)NC(=O)[C@H](CCN)NC1=O	46 (≈ 49.9 µg/mL)	92 (≈ 99.8 µg/mL)	92 (≈ 99.8 µg/mL)	92 (≈ 99.8 µg/mL)	23 (≈ 24.9 µg/mL)	92 (≈ 99.8 µg/mL)		
CCCCCCCCCCCCCC(=O)N[C@H](CCCCN)C(=O)N[C@H]1CCCCNC(=O)[C@H](CC(C)C)NC(=O)[C@H](CCCCN)NC(=O)[C@H](CCCCN)NC(=O)[C@@H](Cc2ccccc2)NC(=O)[C@H](CC(C)C)NC(=O)[C@H](CCCCN)NC1=O	12 (≈ 14.7 µg/mL)	81 (≈ 99.2 µg/mL)	81 (≈ 99.2 µg/mL)	409 (≈ 501 µg/mL)	20 (≈ 24.5 µg/mL)	81 (≈ 99.2 µg/mL)		
CCC(C)CCC(=O)N[C@H](CCN)C(=O)N[C@@H](CCN)C(=O)N[C@@H](CCN)C(=O)N[C@@H](CC(C)C)C(=O)N[C@H](Cc1ccccc1)C(=O)N[C@@H](CCN)C(=O)N[C@@H](CCN)C(=O)N[C@@H](C)C(=O)O (some centres undefined)	10 (≈ 9.62 µg/mL)		15 (≈ 14.4 µg/mL)	5 (≈ 4.81 µg/mL)		5 (≈ 4.81 µg/mL)		
CCC(C)CCC(=O)N[C@H](CCN)C(=O)N[C@@H](CCN)C(=O)N[C@@H](CCN)C(=O)N[C@@H](CC(C)C)C(=O)N[C@H](Cc1ccccc1)C(=O)N[C@@H](CCN)C(=O)N[C@@H](C)C(=O)N[C@@H](CC(C)C)C(=O)O (some centres undefined)	2.5 (≈ 2.44 µg/mL)		5 (≈ 4.88 µg/mL)	5 (≈ 4.88 µg/mL)		5 (≈ 4.88 µg/mL)		
CCC(C)CCC(=O)N[C@H](CCN)C(=O)N[C@@H](CCN)C(=O)N[C@@H](CCN)C(=O)N[C@@H](CC(C)C)C(=O)N[C@H](Cc1ccccc1)C(=O)N[C@@H](C)C(=O)N[C@@H](CCN)C(=O)N[C@@H](CC(C)C)C(=O)O (some centres undefined)	100 (≈ 97.5 µg/mL)		100 (≈ 97.5 µg/mL)	50 (≈ 48.8 µg/mL)		500 (≈ 488 µg/mL)		
CCC(C)CCC(=O)N[C@H](CCN)C(=O)N[C@@H](CCN)C(=O)N[C@@H](CCN)C(=O)N[C@@H](CC(C)C)C(=O)N[C@@H](C)C(=O)N[C@@H](CCN)C(=O)N[C@@H](CCN)C(=O)N[C@@H](CC(C)C)C(=O)O (some centres undefined)	> 1000		25 (≈ 23.2 µg/mL)	> 1000		25 (≈ 23.2 µg/mL)		
CCC(C)CCC(=O)N[C@H](CCN)C(=O)N[C@@H](CCN)C(=O)N[C@@H](CCN)C(=O)N[C@@H](C)C(=O)N[C@H](Cc1ccccc1)C(=O)N[C@@H](CCN)C(=O)N[C@@H](CCN)C(=O)N[C@@H](CC(C)C)C(=O)O (some centres undefined)	> 1000		500 (≈ 481 µg/mL)	> 1000		> 1000		
CCC(C)CCC(=O)N[C@H](CCN)C(=O)N[C@@H](CCN)C(=O)N[C@@H](C)C(=O)N[C@@H](CC(C)C)C(=O)N[C@H](Cc1ccccc1)C(=O)N[C@@H](CCN)C(=O)N[C@@H](CCN)C(=O)N[C@@H](CC(C)C)C(=O)O (some centres undefined)	25 (≈ 24.4 µg/mL)		25 (≈ 24.4 µg/mL)	10 (≈ 9.75 µg/mL)		25 (≈ 24.4 µg/mL)		
CCC(C)CCC(=O)N[C@H](CCN)C(=O)N[C@@H](C)C(=O)N[C@@H](CCN)C(=O)N[C@@H](CC(C)C)C(=O)N[C@H](Cc1ccccc1)C(=O)N[C@@H](CCN)C(=O)N[C@@H](CCN)C(=O)N[C@@H](CC(C)C)C(=O)O (some centres undefined)	2.5 (≈ 2.44 µg/mL)		25 (≈ 24.4 µg/mL)	2.5 (≈ 2.44 µg/mL)		2.5 (≈ 2.44 µg/mL)		
CCC(C)CCC(=O)N[C@@H](C)C(=O)N[C@@H](CCN)C(=O)N[C@@H](CCN)C(=O)N[C@@H](CC(C)C)C(=O)N[C@H](Cc1ccccc1)C(=O)N[C@@H](CCN)C(=O)N[C@@H](CCN)C(=O)N[C@@H](CC(C)C)C(=O)O (some centres undefined)	100 (≈ 97.5 µg/mL)		500 (≈ 488 µg/mL)	25 (≈ 24.4 µg/mL)		> 1000		
CC(C)CCCC(=O)N[C@H](CCN)C(=O)N[C@@H](CCN)C(=O)N[C@@H](CC(C)C)C(=O)N[C@H](Cc1ccccc1)C(=O)N[C@@H](CCN)C(N)=O	1 (≈ 0.69 µg/mL)		10 (≈ 6.9 µg/mL)	1 (≈ 0.69 µg/mL)		2.5 (≈ 1.72 µg/mL)		1.14
CC(C)C[C@H](NC(=O)[C@H](CCN)NC(=O)[C@H](CCN)NC(=O)[C@@H](Cc1ccccc1)NC(=O)[C@H](CC(C)C)NC(=O)[C@H](CCN)NC(=O)[C@H](CCN)NC(=O)[C@H](N)CCN)C(N)=O (H-[dDab][Dab][Dab]L[dF][Dab][Dab]L-NH2)	5 (≈ 4.46 µg/mL)		100 (≈ 89.1 µg/mL)	2.5 (≈ 2.23 µg/mL)		> 1000		
CCCCCCCCCCCCCC(=O)N[C@H](CCN)C(=O)N[C@@H](CCN)C(=O)N[C@@H](CCN)C(=O)N[C@@H](CC(C)C)C(=O)N[C@H](Cc1ccccc1)C(=O)N[C@@H](CCN)C(=O)N[C@@H](CCN)C(=O)N[C@@H](CC(C)C)C(N)=O (Myristoyl-[dDab][Dab][Dab]L[dF][Dab][Dab]L-NH2)	14 (≈ 15.4 µg/mL)	9 (≈ 9.91 µg/mL)	5 (≈ 5.51 µg/mL)	14 (≈ 15.4 µg/mL)	14 (≈ 15.4 µg/mL)	5 (≈ 5.51 µg/mL)		76.9
CCCCCCCCCCCCCC(=O)N[C@H](CCCCN)C(=O)N[C@@H](CCCCN)C(=O)N[C@@H](CCCCN)C(=O)N[C@@H](CC(C)C)C(=O)N[C@H](Cc1ccccc1)C(=O)N[C@@H](CCCCN)C(=O)N[C@@H](CCCCN)C(=O)N[C@@H](CC(C)C)C(N)=O (Myristoyl-[dK]KKL[dF]KKL-NH2)	12 (≈ 14.9 µg/mL)	12 (≈ 14.9 µg/mL)	12 (≈ 14.9 µg/mL)	12 (≈ 14.9 µg/mL)	12 (≈ 14.9 µg/mL)	1 (≈ 1.24 µg/mL)		
CC(C)=CCC/C(C)=C/C(=O)N[C@H](CCN)C(=O)N[C@@H](CCN)C(=O)N[C@@H](CCN)C(=O)N[C@@H](CC(C)C)C(=O)N[C@H](Cc1ccccc1)C(=O)N[C@@H](CCN)C(=O)N[C@@H](CCN)C(=O)N[C@@H](CC(C)C)C(N)=O (X1-[dDab][Dab][Dab]L[dF][Dab][Dab]L-NH2)	14 (≈ 14.6 µg/mL)	24 (≈ 25 µg/mL)	24 (≈ 25 µg/mL)	48 (≈ 50 µg/mL)	48 (≈ 50 µg/mL)	48 (≈ 50 µg/mL)		
CCC(C)CCC(O)CC(=O)N[C@H](CCN)C(=O)N[C@H]1CCNC(=O)[C@H](CC(C)C)NC(=O)[C@H](CCN)NC(=O)[C@H](CCN)NC(=O)[C@@H](Cc2ccccc2)NC(=O)[C@H](CC(C)C)NC(=O)[C@H](CCN)NC1=O (some centres undefined) (X2-[dDab][Dab][Dab]L[dF][Dab][Dab]L; lactam 2-C)	5 (≈ 5.15 µg/mL)	24 (≈ 24.7 µg/mL)	10 (≈ 10.3 µg/mL)	5 (≈ 5.15 µg/mL)	24 (≈ 24.7 µg/mL)	> 50		
CN[C@@H]1[C@H](O[C@H]2[C@H](O[C@H]3[C@H](O)[C@@H](O)[C@H](N=C(N)N)[C@@H](O)[C@@H]3N=C(N)N)O[C@@H](C)[C@]2(O)C=O)O[C@@H](CO)[C@H](O)[C@H]1O [STREPTOMYCIN]	1 (≈ 0.582 µg/mL)	1 (≈ 0.582 µg/mL)	1 (≈ 0.582 µg/mL)		500 (≈ 291 µg/mL)			
GENTAMICIN				< 1		2.5		
